From article PMC2637182 (Journal of the American Chemical Society, 2008)

Tests used:
Assay in all cases: Continuous fluorescence kinase assay, kinetic parameters of the substrate
Type in all cases: biochemical
Src = Src (Homo sapiens, UniProt P12931); conditions: for Km / Vmax: initial slopes, direct fit of ν vs [S], Briggs-Haldane equation, mean ± s.e.m. of triplicate, SEM; for Catalytic Efficiency: kcat/KM (min^-1 μM^-1) normalized to the BTF substrate
In short: (§1)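 Sox-labelled peptide substrates were phosphorylated by the kinase and monitored continuously by fluorescence (λex 360 nm, λem 485 nm) in a fluorometer or a 96-well plate reader. KM and Vmax came from initial slopes, corrected for substrate and product fluorescence, and a direct Briggs-Haldane fit of ν vs [S]. Values are mean ± s.e.m. of triplicates. kcat/KM was normalized to the BTF substrate within each kinase.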

MK2 = MK2 (Homo sapiens, UniProt P49137); conditions: initial slopes, direct fit of ν vs [S], Briggs-Haldane equation, mean ± s.e.m. of triplicate, SEM
In short: (§2)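 Sox-containing peptide substrate becomes fluorescent on phosphorylation through Mg2+ chelation-enhanced fluorescence. Fluorescence was read continuously at λex 360 nm and λem 485 nm. Reaction components were simply mixed, and the reaction was run in a fluorometer or in a 96-well fluorescence plate reader. Rates at varied substrate levels were fitted directly as ν vs [S] to the Briggs-Haldane equation. Each was run in triplicate.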

PKA = PKA (Homo sapiens, UniProt P17612); conditions: for Km / Vmax: initial slopes, direct fit of ν vs [S], Briggs-Haldane equation, mean ± s.e.m. of triplicate, SEM
In short: as §1

Akt1 = Akt1 (Homo sapiens, UniProt P31749); conditions: initial slopes, direct fit of ν vs [S], Briggs-Haldane equation, mean ± s.e.m. of triplicate, SEM
In short: as §2

Pim2 = Pim2 (Homo sapiens, UniProt Q9P1W9); conditions: initial slopes, direct fit of ν vs [S], Briggs-Haldane equation, mean ± s.e.m. of triplicate, SEM
Abl = Abl (Homo sapiens, UniProt P00519); conditions: initial slopes, direct fit of ν vs [S], Briggs-Haldane equation, mean ± s.e.m. of triplicate, SEM
In short: as §2

PKCβI = PKCβI (Homo sapiens, UniProt P05771)
IRK = IRK (Homo sapiens, UniProt P06213); conditions: for Km / Vmax: initial slopes, direct fit of ν vs [S], Briggs-Haldane equation, mean ± s.e.m. of triplicate, SEM; for Catalytic Efficiency: kcat/KM (min^-1 μM^-1) normalized to the BTF substrate
In short: as §1

PKCδ = PKCδ (Homo sapiens, UniProt Q05655)
[1] = initial slopes, direct fit of ν vs [S], Briggs-Haldane equation, mean ± s.e.m. of triplicate, NS = Not a Substrate, SEM

IRK, sequence (P06213 1012-1310 limits assumed): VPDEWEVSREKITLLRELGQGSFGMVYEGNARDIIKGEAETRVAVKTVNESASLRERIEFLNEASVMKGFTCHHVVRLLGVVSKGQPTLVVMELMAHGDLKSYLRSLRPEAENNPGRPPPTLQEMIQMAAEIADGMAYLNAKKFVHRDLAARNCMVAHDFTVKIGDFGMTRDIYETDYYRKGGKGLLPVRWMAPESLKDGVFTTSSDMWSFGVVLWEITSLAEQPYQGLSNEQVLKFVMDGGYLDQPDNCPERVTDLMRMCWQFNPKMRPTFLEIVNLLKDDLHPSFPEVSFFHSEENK
PKCδ, sequence (Q05655 whole entry): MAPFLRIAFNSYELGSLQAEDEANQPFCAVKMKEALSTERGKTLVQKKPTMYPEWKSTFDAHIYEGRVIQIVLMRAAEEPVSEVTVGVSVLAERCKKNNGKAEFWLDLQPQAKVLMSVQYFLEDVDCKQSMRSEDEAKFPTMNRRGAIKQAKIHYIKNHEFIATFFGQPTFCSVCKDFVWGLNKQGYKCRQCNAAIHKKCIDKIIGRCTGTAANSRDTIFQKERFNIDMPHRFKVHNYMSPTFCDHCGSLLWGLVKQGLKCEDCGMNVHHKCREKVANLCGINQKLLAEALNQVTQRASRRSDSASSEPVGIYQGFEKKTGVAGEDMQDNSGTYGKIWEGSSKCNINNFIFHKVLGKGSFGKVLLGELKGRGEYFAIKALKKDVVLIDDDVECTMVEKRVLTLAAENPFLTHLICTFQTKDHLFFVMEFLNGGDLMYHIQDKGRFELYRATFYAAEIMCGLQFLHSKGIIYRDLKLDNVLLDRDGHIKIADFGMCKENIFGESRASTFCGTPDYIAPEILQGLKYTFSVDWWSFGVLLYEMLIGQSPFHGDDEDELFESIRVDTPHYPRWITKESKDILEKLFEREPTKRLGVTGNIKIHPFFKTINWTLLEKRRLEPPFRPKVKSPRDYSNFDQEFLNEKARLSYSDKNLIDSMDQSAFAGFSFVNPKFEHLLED
PKCβI, sequence (P05771 whole entry): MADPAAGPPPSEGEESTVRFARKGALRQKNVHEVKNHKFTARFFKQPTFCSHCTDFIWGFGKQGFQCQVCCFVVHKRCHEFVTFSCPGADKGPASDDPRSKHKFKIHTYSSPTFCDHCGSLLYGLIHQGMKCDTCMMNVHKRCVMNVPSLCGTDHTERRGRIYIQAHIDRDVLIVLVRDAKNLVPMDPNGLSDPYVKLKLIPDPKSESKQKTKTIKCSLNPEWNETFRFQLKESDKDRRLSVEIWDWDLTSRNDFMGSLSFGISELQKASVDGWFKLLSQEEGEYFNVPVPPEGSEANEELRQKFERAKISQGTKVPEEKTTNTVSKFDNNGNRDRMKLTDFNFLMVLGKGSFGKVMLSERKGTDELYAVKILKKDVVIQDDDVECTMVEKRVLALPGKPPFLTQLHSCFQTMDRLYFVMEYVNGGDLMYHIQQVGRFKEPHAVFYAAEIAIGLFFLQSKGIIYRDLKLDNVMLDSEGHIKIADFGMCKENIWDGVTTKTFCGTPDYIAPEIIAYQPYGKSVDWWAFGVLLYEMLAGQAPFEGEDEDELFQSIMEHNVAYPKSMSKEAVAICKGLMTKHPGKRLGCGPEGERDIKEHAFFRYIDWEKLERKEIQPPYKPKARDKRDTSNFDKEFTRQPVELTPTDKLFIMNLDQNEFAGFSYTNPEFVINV
Pim2, sequence (Q9P1W9 whole entry, species assumed): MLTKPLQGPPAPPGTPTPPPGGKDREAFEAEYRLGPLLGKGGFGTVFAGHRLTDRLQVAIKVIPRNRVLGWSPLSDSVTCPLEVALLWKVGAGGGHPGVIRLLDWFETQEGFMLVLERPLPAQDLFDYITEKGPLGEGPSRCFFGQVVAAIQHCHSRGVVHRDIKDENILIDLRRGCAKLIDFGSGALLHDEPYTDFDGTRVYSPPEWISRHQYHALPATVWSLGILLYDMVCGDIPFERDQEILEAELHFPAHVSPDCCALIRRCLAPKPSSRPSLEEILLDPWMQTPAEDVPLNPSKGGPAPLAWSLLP
Akt1, sequence (P31749 whole entry, species assumed): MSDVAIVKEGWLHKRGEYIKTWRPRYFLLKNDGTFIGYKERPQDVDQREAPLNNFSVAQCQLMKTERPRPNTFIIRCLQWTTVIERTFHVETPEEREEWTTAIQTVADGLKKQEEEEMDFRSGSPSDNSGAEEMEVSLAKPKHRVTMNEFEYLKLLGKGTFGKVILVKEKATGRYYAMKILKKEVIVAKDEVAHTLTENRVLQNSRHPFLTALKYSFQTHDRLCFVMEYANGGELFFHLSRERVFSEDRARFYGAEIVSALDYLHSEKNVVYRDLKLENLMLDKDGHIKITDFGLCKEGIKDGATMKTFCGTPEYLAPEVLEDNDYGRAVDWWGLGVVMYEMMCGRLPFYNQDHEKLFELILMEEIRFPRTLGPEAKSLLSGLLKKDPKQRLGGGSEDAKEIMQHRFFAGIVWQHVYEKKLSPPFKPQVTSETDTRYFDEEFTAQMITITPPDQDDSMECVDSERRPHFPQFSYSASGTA
MK2, sequence (P49137 whole entry, species assumed): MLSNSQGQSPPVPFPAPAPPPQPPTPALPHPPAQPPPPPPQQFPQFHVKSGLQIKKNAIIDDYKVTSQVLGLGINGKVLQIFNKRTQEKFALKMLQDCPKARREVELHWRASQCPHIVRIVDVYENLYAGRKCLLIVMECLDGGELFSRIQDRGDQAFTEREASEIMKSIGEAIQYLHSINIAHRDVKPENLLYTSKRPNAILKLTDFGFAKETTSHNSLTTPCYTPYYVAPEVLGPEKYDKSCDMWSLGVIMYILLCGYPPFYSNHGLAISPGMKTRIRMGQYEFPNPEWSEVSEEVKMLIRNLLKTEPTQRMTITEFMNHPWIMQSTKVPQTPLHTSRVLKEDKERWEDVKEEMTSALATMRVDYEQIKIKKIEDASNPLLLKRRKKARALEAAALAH
Abl, sequence (P00519 whole entry, species assumed): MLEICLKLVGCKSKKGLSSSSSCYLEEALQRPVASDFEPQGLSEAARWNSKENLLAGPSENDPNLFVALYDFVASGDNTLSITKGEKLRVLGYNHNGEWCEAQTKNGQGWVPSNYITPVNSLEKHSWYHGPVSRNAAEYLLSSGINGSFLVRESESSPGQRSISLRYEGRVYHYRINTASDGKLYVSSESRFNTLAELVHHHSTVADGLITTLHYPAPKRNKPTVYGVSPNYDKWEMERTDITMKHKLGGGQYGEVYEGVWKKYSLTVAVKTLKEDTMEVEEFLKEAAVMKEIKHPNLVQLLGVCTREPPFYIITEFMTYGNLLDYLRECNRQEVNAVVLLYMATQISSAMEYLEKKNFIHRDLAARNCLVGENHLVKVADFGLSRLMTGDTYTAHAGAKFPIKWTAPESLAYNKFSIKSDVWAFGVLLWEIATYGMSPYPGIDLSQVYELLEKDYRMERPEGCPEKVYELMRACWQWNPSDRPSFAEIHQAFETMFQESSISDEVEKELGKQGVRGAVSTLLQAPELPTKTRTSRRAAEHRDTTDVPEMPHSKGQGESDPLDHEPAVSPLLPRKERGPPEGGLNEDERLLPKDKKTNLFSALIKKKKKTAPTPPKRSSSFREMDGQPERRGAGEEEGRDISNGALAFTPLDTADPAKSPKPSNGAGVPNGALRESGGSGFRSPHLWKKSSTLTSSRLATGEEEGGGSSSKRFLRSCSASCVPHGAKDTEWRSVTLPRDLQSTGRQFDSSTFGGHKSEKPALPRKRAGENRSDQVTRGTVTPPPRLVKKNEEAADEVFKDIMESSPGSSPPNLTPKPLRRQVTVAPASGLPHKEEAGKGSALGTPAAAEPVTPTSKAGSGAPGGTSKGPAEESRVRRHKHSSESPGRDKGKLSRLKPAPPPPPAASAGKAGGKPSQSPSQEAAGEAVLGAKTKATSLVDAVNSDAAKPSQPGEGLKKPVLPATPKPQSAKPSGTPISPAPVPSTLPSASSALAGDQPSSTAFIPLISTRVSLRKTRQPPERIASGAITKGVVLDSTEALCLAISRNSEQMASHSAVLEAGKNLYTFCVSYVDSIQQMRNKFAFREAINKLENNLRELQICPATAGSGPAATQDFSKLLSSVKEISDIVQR

For “Ac-AEE-CSox-IY*GEFEAKKKK-CONH2 [Src RDF]”, the Km (Src) was 7 ± 1 µM, the Vmax (Src) was 3.4 ± 0.2 µmol/mg/min and the “Catalytic Efficiency” value (Src) was 28.
Ac-AHLQRQLS*I-CSox-HH-CONH2 [MK2 RDF] gave a Km (MK2) of 1.2 ± 0.2 µM and a Vmax (MK2) of 1.3 ± 0.1 µmol/mg/min.
For Ac-ALRRAS*L-CSox-AA-CONH2 [PKA RDF], the Km (PKA) was 2.6 ± 0.3 µM, the Vmax (PKA) was 17.9 ± 0.8 µmol/mg/min and the “Catalytic Efficiency” value (PKA; kcat/KM (min^-1 μM^-1) normalized to the BTF substrate) was 1.
“Ac-ARKRERAYS*F-CSox-HHA-CONH2 [Akt1 RDF]” was tested, and the Km (Akt1) was 0.69 ± 0.11 µM and the Vmax (Akt1) was 2.5 ± 0.2 µmol/mg/min.
“Ac-ARKRRRHPS*G-CSox-PTA-CONH2 [Pim2 RDF]” gave a Km (Pim2) of 1.4 ± 0.1 µM and a Vmax (Pim2) of 0.67 ± 0.02 µmol/mg/min.
Ac-E-CSox-IY*AAPFAKKK-CONH2 [Abl RDF] was tested, and the Km (Abl) was 10.5 ± 1.5 µM and the Vmax (Abl) was 19.1 ± 1.0 µmol/mg/min.
For Ac-LKR-CSox-AS*FKKFA-CONH2 [PKCβI RDF], the “turnover by the kinase (in words)” value (PKCβI; Figure S3) was “excellent substrates”, the Km (PKCβI; [1]) was 0.81 ± 0.18 µM and the Vmax (PKCβI; [1]) was 0.76 ± 0.06 µmol/mg/min.
Substance Ac-LRRAS*L-DPro-Sox-G-CONH2 [PKA BTF] has a Km (PKA) of 2.7 ± 0.4 µM and a Vmax (PKA) of 26.5 ± 1.1 µmol/mg/min.
For “Ac-R-CSox-DY*-Nle-TMQIGKK-CONH2 [IRK RDF]”, the Km (IRK) was 27.1 ± 3.9 µM, the Vmax (IRK) was 6.3 ± 0.4 µmol/mg/min and the “Catalytic Efficiency” value (IRK) was 1.
With Ac-RKRKGS*F-CSox-YGG-CONH2 [PKCδ RDF] the “turnover by the kinase (in words)” value (PKCδ; Figure S3) was “excellent substrates”, the Km (PKCδ; [1]) was 0.48 ± 0.07 µM and the Vmax (PKCδ; [1]) was 0.39 ± 0.02 µmol/mg/min.
Ac-Sox-PEIY*GEFEAKKKK-CONH2 [Src BTF] was tested, and the Km (Src) was 30.7 ± 5.8 µM, the Vmax (Src) was 0.54 ± 0.04 µmol/mg/min and the “Catalytic Efficiency” value (Src) was 1.
“Ac-Sox-PGDY*-Nle-TMQIGKK-CONH2 [IRK BTF]” was tested, and the Km (IRK) was 25.7 ± 0.7 µM, the Vmax (IRK) was 7.3 ± 2.2 µmol/mg/min and the “Catalytic Efficiency” value (IRK) was 1.
